Consider nine compounds from ChEMBL document CHEMBL3868629, “Discovery of novel N-phenyl 1,4-dihydropyridines with a dual mode of antimycobacterial activity” (Bioorg Med Chem Lett, 2016).

The test system of series [1] is Mycobacterium tuberculosis. Put plainly: Antitubercular activity against Mycobacterium tuberculosis H37Rv expressing GFP assessed as growth inhibition at 1 ug/ml measured after 7 days by fluorescence analysis relative to control. Format: functional. Particulars: 168 h, read-out: GI. An outline of the steps:
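GFP-expressing H37Rv cultured in 7H9 with 10% OADC, 0.05% Tween 80 and 0.2% glycerol, sealed under an air-permeable membrane. Growth was read as fluorescence (excitation 485 nm, emission 528 nm) after seven days, in triplicate. Fluorescence tracks bacterial growth.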

The target of series [2] is ATP-dependent translocase ABCB1 (Homo sapiens, UniProt P08183). As to the kind of experiment: Inhibition of human ABCB1 expressed in mouse T-lymphoma cells assessed as rhodamine-123 accumulation by measuring fluorescence activity ratio at 1 uM by flow cytometry relative to control. It is filed as cell-based.
Series [3] deals with T1, Multidrug efflux ATP-binding/permease protein Rv0194 (Mycobacterium tuberculosis (strain ATCC 25618 / H37Rv)) (UniProt O53645).
T1 sequence (whole entry): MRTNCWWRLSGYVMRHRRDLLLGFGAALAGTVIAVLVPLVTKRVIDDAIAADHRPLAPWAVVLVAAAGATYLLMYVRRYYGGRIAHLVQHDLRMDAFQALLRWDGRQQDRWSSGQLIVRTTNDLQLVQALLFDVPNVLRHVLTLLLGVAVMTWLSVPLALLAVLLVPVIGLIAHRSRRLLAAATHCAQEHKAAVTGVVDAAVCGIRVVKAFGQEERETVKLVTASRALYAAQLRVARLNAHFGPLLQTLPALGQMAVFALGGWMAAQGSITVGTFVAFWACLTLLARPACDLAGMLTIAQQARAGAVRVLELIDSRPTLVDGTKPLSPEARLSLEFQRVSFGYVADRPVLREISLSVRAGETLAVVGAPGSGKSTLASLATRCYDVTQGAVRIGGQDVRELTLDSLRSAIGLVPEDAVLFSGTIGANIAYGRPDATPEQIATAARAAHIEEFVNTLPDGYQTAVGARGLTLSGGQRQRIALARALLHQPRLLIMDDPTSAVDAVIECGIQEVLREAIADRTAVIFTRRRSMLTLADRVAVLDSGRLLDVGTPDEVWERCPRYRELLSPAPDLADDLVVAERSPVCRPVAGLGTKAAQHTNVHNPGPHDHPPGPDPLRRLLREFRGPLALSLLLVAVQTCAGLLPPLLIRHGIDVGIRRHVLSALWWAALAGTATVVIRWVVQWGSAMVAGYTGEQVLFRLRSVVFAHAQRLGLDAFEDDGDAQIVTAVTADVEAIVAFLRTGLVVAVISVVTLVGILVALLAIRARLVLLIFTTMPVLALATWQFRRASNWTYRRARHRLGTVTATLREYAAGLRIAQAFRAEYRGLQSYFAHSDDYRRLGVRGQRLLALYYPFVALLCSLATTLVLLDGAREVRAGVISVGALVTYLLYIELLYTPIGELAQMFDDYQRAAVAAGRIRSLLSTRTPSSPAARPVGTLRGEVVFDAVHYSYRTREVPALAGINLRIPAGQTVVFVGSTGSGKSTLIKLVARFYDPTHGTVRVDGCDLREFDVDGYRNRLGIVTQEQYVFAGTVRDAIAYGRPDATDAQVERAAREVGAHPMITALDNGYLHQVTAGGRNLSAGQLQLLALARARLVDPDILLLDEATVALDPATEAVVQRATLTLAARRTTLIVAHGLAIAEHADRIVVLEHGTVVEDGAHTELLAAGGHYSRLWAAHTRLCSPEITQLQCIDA
Put plainly: Inhibition of GFP-fused Mycobacterium tuberculosis H37Rv Rv0194 assessed as potentiation of ciprofloxacin-mediated antitubercular activity by measuring ciprofloxacin growth inhibition at 0.3 ug/ml (reference value: 19%). An outline of the steps:
(§1)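 The antitubercular drug at set concentrations was tested alone and combined with the test compound held at 0.3 µg/mL. The GFP-expressing H37Rv growth assay was used: 7H9 with 10% OADC, 0.05% Tween 80 and 0.2% glycerol, seven days of culture, fluorescence at 485/528 nm, triplicates.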

The target in series [4] is T1, Multidrug efflux ATP-binding/permease protein Rv0194 (Mycobacterium tuberculosis (strain ATCC 25618 / H37Rv)). As to the kind of experiment: Inhibition of GFP-fused Mycobacterium tuberculosis H37Rv Rv0194 assessed as potentiation of ciprofloxacin-mediated antitubercular activity by measuring fold increase in ciprofloxacin growth inhibition at 0.3 ug/ml.
For series [5] the target is unchanged. As to the kind of experiment: Inhibition of GFP-fused Mycobacterium tuberculosis H37Rv Rv0194 assessed as potentiation of clofazimine-mediated antitubercular activity by measuring clofazimine growth inhibition at 0.3 ug/ml (reference value: 39%). Summed up: as §1

ATP-dependent translocase ABCB1, sequence (P08183 whole entry): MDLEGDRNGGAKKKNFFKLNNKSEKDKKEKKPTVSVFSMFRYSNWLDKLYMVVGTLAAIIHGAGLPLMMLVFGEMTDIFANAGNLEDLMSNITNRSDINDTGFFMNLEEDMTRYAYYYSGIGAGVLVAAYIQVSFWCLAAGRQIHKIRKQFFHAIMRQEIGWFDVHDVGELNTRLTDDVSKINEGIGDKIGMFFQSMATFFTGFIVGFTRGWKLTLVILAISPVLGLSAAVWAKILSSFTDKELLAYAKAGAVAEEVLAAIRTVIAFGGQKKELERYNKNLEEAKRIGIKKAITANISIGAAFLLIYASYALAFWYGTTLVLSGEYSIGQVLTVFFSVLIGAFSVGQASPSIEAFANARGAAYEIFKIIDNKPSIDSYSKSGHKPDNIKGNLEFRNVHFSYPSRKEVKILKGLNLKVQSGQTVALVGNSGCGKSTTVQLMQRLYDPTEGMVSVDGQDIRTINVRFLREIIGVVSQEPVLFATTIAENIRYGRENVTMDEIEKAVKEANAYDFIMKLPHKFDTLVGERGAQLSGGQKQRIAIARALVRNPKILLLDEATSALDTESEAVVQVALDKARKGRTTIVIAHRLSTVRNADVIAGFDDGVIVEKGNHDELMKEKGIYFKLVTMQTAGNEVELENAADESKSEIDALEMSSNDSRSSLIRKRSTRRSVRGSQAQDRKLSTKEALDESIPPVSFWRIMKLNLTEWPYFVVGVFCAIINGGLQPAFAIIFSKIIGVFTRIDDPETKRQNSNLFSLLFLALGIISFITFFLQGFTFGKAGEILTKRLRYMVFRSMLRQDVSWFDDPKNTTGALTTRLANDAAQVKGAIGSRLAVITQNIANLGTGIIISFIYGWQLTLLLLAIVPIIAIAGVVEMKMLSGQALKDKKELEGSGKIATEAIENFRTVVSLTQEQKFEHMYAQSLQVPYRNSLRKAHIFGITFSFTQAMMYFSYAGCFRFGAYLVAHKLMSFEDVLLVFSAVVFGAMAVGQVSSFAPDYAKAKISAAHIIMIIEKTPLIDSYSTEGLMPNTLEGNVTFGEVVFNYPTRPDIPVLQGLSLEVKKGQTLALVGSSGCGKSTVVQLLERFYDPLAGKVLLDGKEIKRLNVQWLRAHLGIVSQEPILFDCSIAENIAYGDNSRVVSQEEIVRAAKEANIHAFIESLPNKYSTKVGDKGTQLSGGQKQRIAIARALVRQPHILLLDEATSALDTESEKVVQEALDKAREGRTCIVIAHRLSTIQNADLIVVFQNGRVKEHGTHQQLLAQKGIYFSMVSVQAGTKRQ

As for `NNC(=O)c1ccncc1` [ISONIAZID], the inhibition of growth at 1 µg/mL in series [1] is 97%.

As for `CCOC(=O)C1=CN(c2ccc(OC)cc2)C=C(C(=O)OCC)C1c1ccccc1`, the inhibition of growth at 1 µg/mL in series [1] is 60%. For the same compound, the Ratio in series [2] stood at 3.9.

As to `CCOC(=O)C1=CN(c2ccc(OC)cc2)C=C(C(=O)OCC)C1c1ccc(OC)cc1`, the inhibition of growth at 1 µg/mL in series [1] turned out to be 35%. For the same compound, the Ratio in series [2] is 1.2.

Consider `CCOC(=O)C1=CN(c2ccc(OC)cc2)C=C(C(=O)OCC)C1c1cccc(OC)c1`, for which the inhibition of growth at 1 µg/mL in series [1] came to 41%. In series [2], the Ratio is listed as 3.4.

`CCOC(=O)C1=CN(c2ccccc2)C=C(C(=O)OCC)C1c1ccc(OC)cc1`: the inhibition of growth at 1 µg/mL in series [1] stood at 25%.

On to `CCOC(=O)C1=CN(c2ccc(OC)cc2)C=C(C(=O)OCC)C1c1ccc(OC)c(OC)c1`, for which, in series [1], the inhibition of growth at 1 µg/mL worked out at 60%. Further, in series [2], the Ratio is reported as 5.2.

As for `CCOC(=O)C1=CN(c2ccccc2)C=C(C(=O)OCC)C1c1ccc(OC)c(OC)c1`, the growth inhibition (GI) in series [3] turned out to be 46%; in series [5], 60%. Besides, the inhibition of growth at 1 µg/mL in series [1] was 30%. In addition, the Ratio in series [2] worked out at 7.3. The fold change (FC) in series [4] turned out to be 2.5.

`CCOC(=O)C1=CN(c2ccccc2)C=C(C(=O)OCC)C1c1ccccc1`: the inhibition of growth at 1 µg/mL in series [1] turned out to be 57%. In addition, in series [2], the Ratio amounted to 4.3.

Take `CCOC(=O)C1=CN(c2ccccc2)C=C(C(=O)OCC)C1c1cccc(OC)c1`: in series [1], the inhibition of growth at 1 µg/mL stood at 61%. For the same compound, the Ratio in series [2] was found to be 1.1.
